Results as given in ChEMBL document CHEMBL5724801, “EUbOPEN Chemogenomics Library - Multiplex” (2024).
Several values for one entry are separate records, joined by “and”; a condition that tells them apart may be missing. Identical values can stand only once.

System: Fibroblast
Assay: Multiplex assay against human fibroblast
Format: toxicity, cell-based
How it was run: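 Phenotypes for tubulin, mitochondrial mass and membrane permeability are expressed as per cents of healthy-nucleus cells. Cells were stained live at seeding with Hoechst33342, BioTracker Green Microtubule Cytoskeleton Dye, MitoTracker Red and Annexin V Alexa Fluor 680, then imaged after compound addition on a CQ1 microscope at 37°C and 5% CO2. Machine-learning gating in CellPathfinder separated Hoechst high-intensity objects from normal cells, divided normal cells by nuclear state (healthy, pyknosed, fragmented) and divided pyknosed cells into mitotic or apoptotic.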

[1] = 12 h, 1 µM, compound concentration 1 uM
[2] = 12 h, 10 µM, compound concentration 10 uM
[3] = 24 h, 1 µM, compound concentration 1 uM
[4] = 24 h, 10 µM, compound concentration 10 uM
[5] = 48 h, 1 µM, compound concentration 1 uM
[6] = 48 h, 10 µM, compound concentration 10 uM

With `O=C(NCCO)c1cccc(-c2cc(Nc3ccc(OC(F)(F)F)cc3)ncn2)c1` the “Population Apoptotic (%)” value [1] was 46% and 38%, the “Population Fragmented Nuclei (%)” value [1] was 16% and 29% and the “Population Healthy Nuclei (%)” value [1] was 60% and 46%. For the same molecule, the “Population Hoechst High Intensity Objects (%)” value [1] was 3% and 4%, the “Population Membrane Permeable-Phenotype (%)” value [1] was 1% and 10% and the “Population Mitochondria Different-Phenotype (%)” value [1] was 6% and 8%. For the same molecule, the “Population Mitotic Cells (%)” value [1] was 53% and 61%, the “Population Normal (%)” value [1] was 96% and 95% and the “Population Pyknosed Nuclei (%)” value [1] was 24% and 23%. For the same molecule, the “Population Tubulin-Different-Phenotype (%)” value [1] was 33% and 46%, the “Total Cell Count” value [1] was 130 and 149 and the “Population Apoptotic (%)” value [2] was 37% and 40%. For the same molecule, the “Population Fragmented Nuclei (%)” value [2] was 17% and 22%, the “Population Healthy Nuclei (%)” value [2] was 59% and 36% and the “Population Hoechst High Intensity Objects (%)” value [2] was 5% and 10%. For the same molecule, the “Population Membrane Permeable-Phenotype (%)” value [2] was 0% and 11%, the “Population Mitochondria Different-Phenotype (%)” value [2] was 13% and 11% and the “Population Mitotic Cells (%)” value [2] was 62% and 59%. The “Population Normal (%)” value [2] was 94% and 89%, the “Population Pyknosed Nuclei (%)” value [2] was 22% and 40% and the “Population Tubulin-Different-Phenotype (%)” value [2] was 54% and 79%. The “Total Cell Count” value [2] was 185 and 192, the “Population Apoptotic (%)” value [3] was 56% and 52% and the “Population Fragmented Nuclei (%)” value [3] was 16% and 24%. For the same molecule, the “Population Healthy Nuclei (%)” value [3] was 60% and 50%, the “Population Hoechst High Intensity Objects (%)” value [3] was 1% and 2% and the “Population Membrane Permeable-Phenotype (%)” value [3] was 2% and 5%. The “Population Mitochondria Different-Phenotype (%)” value [3] was 4% and 5%, the “Population Mitotic Cells (%)” value [3] was 43% and 47% and the “Population Normal (%)” value [3] was 98% and 97%. The “Population Pyknosed Nuclei (%)” value [3] was 22% and 25%, the “Population Tubulin-Different-Phenotype (%)” value [3] was 33% and 42% and the “Total Cell Count” value [3] was 135 and 139. The “Population Apoptotic (%)” value [4] was 50% and 41%, the “Population Fragmented Nuclei (%)” value [4] was 14% and 30% and the “Population Healthy Nuclei (%)” value [4] was 61% and 36%. The “Population Hoechst High Intensity Objects (%)” value [4] was 11% and 7%, the “Population Membrane Permeable-Phenotype (%)” value [4] was 1% and 10% and the “Population Mitochondria Different-Phenotype (%)” value [4] was 21% and 25%. The “Population Mitotic Cells (%)” value [4] was 50% and 58%, the “Population Normal (%)” value [4] was 88% and 92% and the “Population Pyknosed Nuclei (%)” value [4] was 24% and 32%. For the same molecule, the “Population Tubulin-Different-Phenotype (%)” value [4] was 53% and 84%, the “Total Cell Count” value [4] was 175 and 187 and the “Population Apoptotic (%)” value [5] was 82% and 45%. For the same molecule, the “Population Fragmented Nuclei (%)” value [5] was 21% and 31%, the “Population Healthy Nuclei (%)” value [5] was 65% and 53% and the “Population Hoechst High Intensity Objects (%)” value [5] was 1%. The “Population Membrane Permeable-Phenotype (%)” value [5] was 3% and 6%, the “Population Mitochondria Different-Phenotype (%)” value [5] was 1% and 4% and the “Population Normal (%)” value [5] was 98%. For the same molecule, the “Population Pyknosed Nuclei (%)” value [5] was 13% and 14%, the “Population Tubulin-Different-Phenotype (%)” value [5] was 28% and 38% and the “Total Cell Count” value [5] was 130 and 156. The “Population Apoptotic (%)” value [6] was 70% and 76%, the “Population Fragmented Nuclei (%)” value [6] was 35% and 40% and the “Population Healthy Nuclei (%)” value [6] was 51% and 47%. For the same molecule, the “Population Hoechst High Intensity Objects (%)” value [6] was 13% and 6%, the “Population Membrane Permeable-Phenotype (%)” value [6] was 0% and 13% and the “Population Mitochondria Different-Phenotype (%)” value [6] was 26% and 19%. For the same molecule, the “Population Mitotic Cells (%)” value [6] was 30% and 23%, the “Population Normal (%)” value [6] was 86% and 93% and the “Population Pyknosed Nuclei (%)” value [6] was 13% and 11%. The “Population Tubulin-Different-Phenotype (%)” value [6] was 64% and 86% and the “Total Cell Count” value [6] was 170 and 198.
